Reference: ChEMBL document CHEMBL4834426, “Antimalarial Benzimidazole Derivatives Incorporating Phenolic Mannich Base Side Chains Inhibit Microtubule and Hemozoin Formation: Structure-Activity Relationship and In Vivo Oral Efficacy Studies” (J Med Chem, 2021)
Activity calls are given as the source filed them. No cut-off for these calls is given here.

Assays:
[1] = AUC (0 to t) in Balb/c mouse at 3 mg/kg, iv measured up to 24 hrs by LC-MS/MS analysis; format: ADME, organism-based; set-up: dose 3 mg/kg, time <=24; details: in vivo
Procedure, shortened: (§1)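 Intravenous dosing in male Balb/c mice, fed ad libitum. Tail-vein blood sampled into heparinized tubes at 0.17, 0.5, 1, 3, 5, 7, 9 and 24 h, frozen at −80 °C. Blood extracted by acetonitrile protein precipitation with internal standard; LC−MS/MS quantitation, LOQ 2 ng/mL. Noncompartmental analysis based on curve stripping.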

[2] = Metabolic stability in human liver microsomes assessed as compound remaining at 1 uM incubated for 30 mins by LC-MS/MS analysis; format: ADME, Microsome; details: read-out: Stabilty
Procedure, shortened: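 Single-point design: 1 μM compound with 0.4 mg/mL liver microsomes in 0.1 M phosphate buffer pH 7.4 for 30 min. Quenched with ice-cold acetonitrile containing carbamazepine internal standard, centrifuged, analyzed by LC−MS/MS. Percent remaining from internal-standard-corrected peak areas at 30 min versus 0 min. Propranolol, midazolam and MMV390048 as controls.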

[3] = Resistance index, ratio of IC50 for antimalarial activity against asexual blood stage multi drug-resistant Plasmodium falciparum K1 to IC50 for antimalarial activity against asexual blood stage drug-sensitive Plasmodium falciparum NF54; format: functional
Procedure, shortened: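 Resistance index is IC₅₀(K1)/IC₅₀(NF54). Both IC₅₀s came from the [³H]-hypoxanthine incorporation assay, as means of ≥2 independent experiments.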

[4] = Volume of distribution at steady state in Balb/c mouse at 3 mg/kg, iv measured up to 24 hrs by LC-MS/MS analysis; format: ADME, organism-based; details: in vivo, read-out: Vdss; procedure, shortened: as §1
Hemozoin = experiment: Inhibition of beta-hematin formation […] incubated for 5 hrs by NP40 detergent-mediated assay
Procedure, shortened: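 Cell-free β-hematin formation assay in NP-40 (305.5 μM) lipid-mimic medium. Compounds from 20 mM stock serially diluted across wells, in duplicate. Hematin suspended in 1 M acetate buffer pH 4.8; plates incubated ~5 h at 37 °C. Then pyridine solution (with HEPES pH 7.4) and acetone added; absorbance at 405 nm. IC₅₀ by curve fit.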

Plasmodium falciparum = experiment: Antiplasmodial activity against […] Plasmodium falciparum NF54 early gametocytes transfected with GFP-Luc […] at 1 uM incubated for 48 hrs by microscopy based luciferase reporter gene assay relative to control; format: functional
Procedure, shortened: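 NF54-Pfs16-GFP-Luc gametocytes, assays set up day 5 (early, stage II/III) or day 10 (late, stage IV/V). Culture at 2−3% gametocytemia, 1.5% hematocrit, 48 h drug exposure at 37 °C under 90% N₂/5% O₂/5% CO₂. Lysates mixed with luciferin; bioluminescence read with 10 s integration. Dual-point: one biological repeat in technical triplicate. Methylene blue (5 μM) reference.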

[5] = Half life in Balb/c mouse at 10 mg/kg, po measured up to 24 hrs by LC-MS/MS analysis; format: ADME, organism-based; details: in vivo
Procedure, shortened: (§2)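 Male Balb/c mice, not fasted, food and water ad libitum; single oral dose. Tail-vein blood into heparinized tubes at 0.5, 1, 3, 5, 7, 9 and 24 h, stored at −80 °C. Whole blood protein-precipitated with acetonitrile containing internal standard, analyzed by LC−MS/MS (LOQ 2 ng/mL). Parameters by noncompartmental analysis with curve stripping. Mean of three mice per point.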

[6] = Cmax in Balb/c mouse at 10 mg/kg, po measured up to 24 hrs by LC-MS/MS analysis; format: ADME, organism-based; set-up: route oral, dose 10 mg/kg, time <=24; details: in vivo; procedure, shortened: as §2
[7] = Kinetic solubility of the compound in pH 6.5 incubated for 24 hrs by HPLC-DAD analysis; format: physicochemical; details: buffer, read-out: Kinetic_solubility
Procedure, shortened: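 Miniaturized shake-flask method. 10 mM DMSO stock dried down, phosphate buffer pH 6.5 added, shaken 24 h at 25 °C. Centrifuged 3500g for 15 min; supernatant analyzed by HPLC-DAD against 10−220 μM DMSO calibration curve. Reserpine, hydrocortisone and MMV390048 as controls.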

[8] = test system: Plasmodium falciparum NF54; experiment: Inhibition of tubulin polymerization in […] Plasmodium falciparum NF54 early gametocytes at 2400 nM incubated for 24 hrs by tubulin tracker Oregon Green staining method
Procedure, shortened: (§3)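 Treatment at 600 nM for asexual parasites (~1% parasitemia, 5% hematocrit, sorbitol-synchronized rings) or 2400 nM for early gametocytes (~2% gametocytemia, 2% hematocrit, 20% I/60% II/20% III). 24 h at 37 °C, 90% N₂/5% CO₂/5% O₂, DMSO <0.1%. Stained with 250 nM Tubulin Tracker Oregon Green 488 for 30 min and Hoechst (100 nM) for 10 min. PBS-washed, imaged live by confocal microscopy. Colchicine (20 μM) positive control.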

[9] = test system: Plasmodium falciparum NF54; experiment: Inhibition of tubulin polymerization in asexual stage (I) Plasmodium falciparum NF54 early gametocytes at 2400 nM incubated for 24 hrs by tubulin tracker Oregon Green staining method; procedure, shortened: as §3

## CCNCc1cc(Cl)cc(Nc2nc3cc(F)c(F)cc3n2Cc2ccc(C(F)(F)F)cc2)c1O
[1]
  AUCt: 443 µmol·min/L
[2]
  remaining at 0.5 h, 1 µM: > 99%
[3]
  Ratio IC50: 0.42
[4]
  Vd: 5.8 L/kg
Hemozoin
  IC50: 18.1 µM
Plasmodium falciparum
  inhibition at 1 µM: 62%
[5]
  half-life: 8.3 h
[6]
  Cmax: 0.4 µM
[7]
  solubility kinetic at 24 h: < 5 µM
[8]
  inhibition: Active
[9]
  inhibition: inactive
